Laboratory results taken from ChEMBL document CHEMBL3108734, “Identification of a new scaffold for hsp90 C-terminal inhibition” (ACS Med Chem Lett, 2014).
The source made the active and inactive calls. No cut-off for these calls is given here.

Tests used:
MCF7 = assay: Antiproliferative activity against human MCF7 cells after 72 hrs by MTS assay; format: functional, cell-based; details: MCF7, 72 h
Summary of the method: (§1)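 IC50 values for growth inhibition were derived from assays run in triplicate. Values are mean ± standard deviation of at least two separate experiments.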

[1] = Antiproliferative activity against human SKBR3 cells after 72 hrs by MTS assay; format: functional, cell-based; details: SK-BR-3, 72 h; summary of the method: as §1
[2] = biological target: Heat shock protein HSP 90-beta (Homo sapiens) (UniProt P08238); assay: Inhibition of HSP90 in human MCF7 cells assessed as degradation of p-Akt at 1 to 10 uM after 24 hrs by Western blotting analysis; format: cell-based
Chain of Heat shock protein HSP 90-beta (Homo sapiens) (P08238 whole entry): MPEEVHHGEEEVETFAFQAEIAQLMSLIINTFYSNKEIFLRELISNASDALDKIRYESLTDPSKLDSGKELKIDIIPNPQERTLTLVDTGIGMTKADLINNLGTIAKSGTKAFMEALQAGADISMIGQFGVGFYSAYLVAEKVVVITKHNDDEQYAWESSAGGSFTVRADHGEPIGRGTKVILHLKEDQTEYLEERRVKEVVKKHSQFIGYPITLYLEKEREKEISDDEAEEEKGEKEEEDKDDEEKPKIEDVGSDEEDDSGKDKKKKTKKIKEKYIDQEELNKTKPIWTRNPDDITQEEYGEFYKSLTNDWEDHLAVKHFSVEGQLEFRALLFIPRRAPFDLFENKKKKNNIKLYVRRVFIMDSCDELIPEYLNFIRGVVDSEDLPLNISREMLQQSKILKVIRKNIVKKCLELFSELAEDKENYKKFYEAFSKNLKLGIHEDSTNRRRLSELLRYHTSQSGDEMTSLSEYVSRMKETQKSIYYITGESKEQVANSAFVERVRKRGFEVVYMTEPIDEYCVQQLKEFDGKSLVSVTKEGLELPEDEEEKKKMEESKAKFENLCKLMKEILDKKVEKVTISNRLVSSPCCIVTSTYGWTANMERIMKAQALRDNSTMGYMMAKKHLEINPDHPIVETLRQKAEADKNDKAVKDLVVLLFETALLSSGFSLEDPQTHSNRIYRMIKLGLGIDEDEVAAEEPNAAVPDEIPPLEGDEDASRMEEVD
Summary of the method: (§2)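 MCF-7 breast cancer cells were treated with compound at the concentrations shown, then lysed. Lysates were analysed by Western blot for the Hsp90-dependent clients Her2, Raf-1 and p-Akt, with actin as the Hsp90-independent control. Geldanamycin (0.5 μM) served as positive control and DMSO as negative control.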

[3] = biological target: Heat shock protein HSP 90-beta (Homo sapiens) (UniProt P08238); assay: Inhibition of HSP90 in human MCF7 cells assessed as degradation of Raf-1 at 1 to 10 uM after 24 hrs by Western blotting analysis; format: cell-based; summary of the method: as §2
[4] = biological target: Heat shock protein HSP 90-beta (Homo sapiens) (UniProt P08238); assay: Inhibition of HSP90 in human MCF7 cells assessed as degradation of Her-2 at 1 to 10 uM after 24 hrs by Western blotting analysis; format: cell-based; summary of the method: as §2
[5] = biological target: Heat shock protein HSP 90-beta (Homo sapiens) (UniProt P08238); assay: Inhibition of HSP90 in human MCF7 cells assessed as degradation of p-Akt after 24 hrs by Western blotting analysis; format: cell-based; summary of the method: as §2
[6] = biological target: Heat shock protein HSP 90-beta (Homo sapiens) (UniProt P08238); assay: Inhibition of HSP90 in human MCF7 cells assessed as degradation of Raf-1 after 24 hrs by Western blotting analysis; format: cell-based; summary of the method: as §2
[7] = biological target: Heat shock protein HSP 90-beta (Homo sapiens) (UniProt P08238); assay: Inhibition of HSP90 in human MCF7 cells assessed as degradation of Her-2 after 24 hrs by Western blotting analysis; format: cell-based; summary of the method: as §2

SMILES | IC50 (MCF7) | IC50 [1] | other results
COc1cccc(-c2cc(C(=O)Nc3cccc(-c4ccc(OC5CCN(C)CC5)cc4)c3)ccc2OC)c1 | 2.71 µM | 3.47 µM | 
CO[C@@H]1[C@@H](OC(N)=O)[C@@H](O)[C@H](Oc2ccc3c(O)c(NC(=O)c4ccc(O)c(CC=C(C)C)c4)c(=O)oc3c2C)OC1(C)C [NOVOBIOCIN] |  | 700 µM | 
CN1CCC(Oc2ccc(-c3cccc(NC(=O)c4ccc(Cl)cc4)c3)cc2)CC1 | 2.23 µM | 3.63 µM | 
CC(C)=CCc1cc(C(=O)Nc2cccc(-c3ccc(OC4CCN(C)CC4)cc3)c2)ccc1O | 2.21 µM | 2.94 µM | inhibition [2]: Active; inhibition [3]: Active; inhibition [4]: Active
CN1CCC(Oc2ccc(-c3cccc(NC(=O)c4ccccc4)c3)cc2)CC1 | 12 µM | 18.9 µM | 
CN1CCC(Oc2ccc(-c3cccc(NC(=O)c4ccccc4Cl)c3)cc2)CC1 | 5.17 µM | 7.87 µM | 
COc1ccc(C(=O)Nc2cccc(-c3ccc(OC4CCN(C)CC4)cc3)c2)cc1 | 5.52 µM | 10.1 µM | 
COc1cccc(C(=O)Nc2cccc(-c3ccc(OC4CCN(C)CC4)cc3)c2)c1 | 4.5 µM | 8.36 µM | 
CN1CCC(Oc2ccc(-c3cccc(NC(=O)c4ccc(Cl)c(Cl)c4)c3)cc2)CC1 | 2.17 µM | 2.24 µM | 
CC(=O)Oc1ccc(C(=O)Nc2cccc(-c3ccc(OC4CCN(C)CC4)cc3)c2)cc1CC=C(C)C | 1.45 µM | 3.65 µM | 
CN1CCC(Oc2ccc(-c3cccc(NC(=O)c4cccc(Cl)c4)c3)cc2)CC1 | 2.11 µM | 4.29 µM | 
CN1CCC(Oc2ccc(-c3cccc(NC(=O)c4ccc(C(C)(C)C)cc4)c3)cc2)CC1 | 3.45 µM | 1.51 µM | 
CN1CCC(Oc2ccc(-c3cccc(NC(=O)c4ccc5ccccc5c4)c3)cc2)CC1 | 1.66 µM | 2.09 µM | 
CN1CCC(Oc2ccc(-c3cccc(NC(=O)c4cccc5ccccc45)c3)cc2)CC1 | 1.1 µM | 1.64 µM | 
CN1CCC(Oc2ccc(-c3cccc(NC(=O)c4ccc(Br)cc4)c3)cc2)CC1 | 0.88 µM | 1.94 µM | inhibition [5]: Dose-dependent effect; inhibition [6]: Dose-dependent effect; inhibition [7]: Dose-dependent effect
Cc1cccc(C(=O)Nc2cccc(-c3ccc(OC4CCN(C)CC4)cc3)c2)c1 | 7.73 µM | 11.4 µM | 
Cc1ccc(C(=O)Nc2cccc(-c3ccc(OC4CCN(C)CC4)cc3)c2)cc1 | 3.92 µM | 5.27 µM | 
CN1CCC(Oc2ccc(-c3cccc(NC(=O)c4cc(Cl)cc(Cl)c4)c3)cc2)CC1 | 3.72 µM | 4.23 µM | 
CN1CCC(Oc2ccc(-c3cccc(NC(=O)c4ccc(Cl)cc4Cl)c3)cc2)CC1 | 3.93 µM | 5.91 µM | 
